Laboratory results from ChEMBL document CHEMBL1123760, “Synthesis and oral antifungal activity of novel azolylpropanolones and related compounds” (1987).
≈ marks a conversion by molar mass, not a printed value.

How the values were obtained:
Type in all cases: functional
Candida albicans [1] = experiment: Minimum effective concentration for inhibition of pseudomycelium formation in Candida albicans; conditions: for minimal effective concentration: Candida albicans, read-out: MEC
Method in brief: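 C. albicans KE-2 (clinical isolate) at a final 1 × 10^6 yeast cells/mL in EMEM with 20% calf serum; compounds diluted by the same microtiter system as for MICs. After incubation, wells were Giemsa-stained (5% in phosphate buffer) and read by microscope. MEC is the lowest concentration preventing typical pseudomycelium formation.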

Trichophyton benhamiae = experiment: In vitro antifungal activity against Trichophyton asteroides
Method in brief: (§1)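 Broth microdilution MIC in Sabouraud's glucose broth; final inocula 1 × 10^5 cells/mL (yeast) or 1 × 10^5 conidia/mL (mold and dermatophyte).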

Aspergillus fumigatus = experiment: In vitro antifungal activity against Aspergillus fumigatus; method in brief: as §1
Candida albicans [2] = experiment: In vitro antifungal activity against Candida albicans; method in brief: as §1
[3] = Aspergillus fumigatus, read-out: MIC
[4] = Candida albicans, read-out: MIC
[5] = Trichophyton benhamiae, read-out: MIC

MIC (Trichophyton benhamiae) | MIC (Aspergillus fumigatus; [3]) | MIC (Candida albicans [2]; [4]) | MIC (Trichophyton benhamiae; [5]) | MIC (Aspergillus fumigatus) | MIC (Candida albicans [2]) | SMILES | MEC (Candida albicans [1]) | minimal effective concentration (Candida albicans [1])
0.2 µg/mL (≈ 0.471 µM) | – | – | – | – | – | O=C1O[C@H](c2ccc(Cl)cc2)[C@@](Cn2cncn2)(c2ccc(Cl)cc2Cl)O1 (stereo in doubt; 129) | 0.04 µg/mL | –
– | > 100 µg/mL | > 100 µg/mL | 6.3 µg/mL (≈ 25.5 µM) | – | – | CC(C)(O)C(O)(Cn1cncn1)c1ccccc1 (configuration not stated) | – | > 20 µg/mL
– | 50 µg/mL (≈ 151 µM) | > 100 µg/mL | 0.1 µg/mL (≈ 0.303 µM) | – | – | CCCC(O)C(O)(Cn1cncn1)c1ccc(Cl)cc1Cl (configuration not stated) | – | 0.04 µg/mL
– | > 100 µg/mL | > 100 µg/mL | 1.6 µg/mL (≈ 4.83 µM) | – | – | OC(c1ccc(F)cc1)C(O)(Cn1cncn1)c1ccc(F)cc1 (configuration not stated) | – | 10 µg/mL
– | > 100 µg/mL | 100 µg/mL (≈ 256 µM) | 6.3 µg/mL (≈ 16.1 µM) | – | – | O=C1O[C@H](c2cccc(Cl)c2)[C@@](Cn2cncn2)(c2cccc(Cl)c2)O1 | – | > 20 µg/mL
– | > 100 µg/mL | > 100 µg/mL | 0.4 µg/mL (≈ 1.17 µM) | – | – | CC(C)[C@H]1OS(=O)O[C@]1(Cn1cncn1)c1ccc(Cl)cc1 (some centres not stated) | – | 0.16 µg/mL
– | 25 µg/mL (≈ 63.1 µM) | > 100 µg/mL | 0.1 µg/mL (≈ 0.252 µM) | – | – | CC(O)(c1ccc(F)cc1)C(O)(Cn1cncn1)c1ccc(Cl)cc1Cl (stereo in doubt; 173) | – | 0.31 µg/mL
– | > 100 µg/mL | > 100 µg/mL | 0.1 µg/mL (≈ 0.244 µM) | – | – | O=S1O[C@H](c2ccccc2)[C@](Cn2cncn2)(c2ccc(Cl)cc2Cl)O1 (some centres not stated) | – | 0.08 µg/mL
1.6 µg/mL (≈ 5.41 µM) | – | – | – | – | – | CCCC(O)C(O)(Cn1cncn1)c1ccc(Cl)cc1 (stereo in doubt; 106) | 0.16 µg/mL | –
0.8 µg/mL (≈ 2.47 µM) | – | – | – | 50 µg/mL (≈ 154 µM) | – | CCCCC(O)(Cn1cncn1)C(C)(O)c1ccc(Cl)cc1 (stereo in doubt; 190) | 2.5 µg/mL | –
0.1 µg/mL (≈ 0.276 µM) | – | – | – | 6.3 µg/mL (≈ 17.4 µM) | – | CC(O)(c1ccc(F)cc1)C(O)(Cn1cncn1)c1ccccc1Cl (stereo in doubt; 181) | 1.25 µg/mL | –
0.2 µg/mL (≈ 0.495 µM) | – | – | – | >100 µg/mL | – | CCCCC(O)(c1ccc(F)cc1)C(O)(Cn1cncn1)c1ccccc1Cl (stereo in doubt; 188) | 2.5 µg/mL | –

Second part, the compound before the results:

SMILES | MIC (Trichophyton benhamiae) | MIC (Aspergillus fumigatus; [3]) | MIC (Candida albicans [2]; [4]) | MIC (Trichophyton benhamiae; [5]) | MIC (Aspergillus fumigatus) | MIC (Candida albicans [2]) | MEC (Candida albicans [1]) | minimal effective concentration (Candida albicans [1])
O=C(c1ccco1)C(O)(Cn1cncn1)c1ccco1 (configuration not stated) | – | > 100 µg/mL | > 100 µg/mL | 100 µg/mL (≈ 366 µM) | – | – | – | > 20 µg/mL
CC(O)(c1ccc(Cl)cc1)C(O)(Cn1cncn1)c1ccc(Cl)cc1 (stereo in doubt; 193) | 0.1 µg/mL (≈ 0.264 µM) | – | – | – | 50 µg/mL (≈ 132 µM) | 100 µg/mL (≈ 264 µM) | 0.36 µg/mL | –
Fc1ccc([C@H]2OCO[C@]2(Cn2cncn2)c2ccc(Cl)cc2)cc1 | – | > 100 µg/mL | > 100 µg/mL | 0.2 µg/mL (≈ 0.556 µM) | – | – | – | 0.63 µg/mL
CCCCC(O)(Cn1cncn1)C(C)(O)c1ccc(Cl)cc1 (stereo in doubt; 191) | – | > 100 µg/mL | > 100 µg/mL | 0.6 µg/mL (≈ 1.85 µM) | – | – | – | 1.25 µg/mL
CC(O)(c1ccccc1)C(O)(Cn1cncn1)c1ccc(Cl)cc1Cl (stereo in doubt; 166) | – | 12.5 µg/mL (≈ 33 µM) | > 100 µg/mL | 0.1 µg/mL (≈ 0.264 µM) | – | – | – | 0.04 µg/mL
Cc1ccc([C@H]2OC(=O)O[C@]2(Cn2cncn2)c2ccc(C)cc2)cc1 | – | > 100 µg/mL | > 100 µg/mL | 3.1 µg/mL (≈ 8.87 µM) | – | – | – | 1.25 µg/mL
CCC[C@H]1OC(=O)O[C@]1(Cn1cncn1)c1ccc(Cl)cc1 | – | > 100 µg/mL | > 100 µg/mL | 1.6 µg/mL (≈ 4.97 µM) | – | – | – | 0.31 µg/mL
O=C1O[C@H](c2ccc(Cl)cc2Cl)[C@@](Cn2cncn2)(c2ccccc2)O1 | – | > 100 µg/mL | > 100 µg/mL | 0.4 µg/mL (≈ 1.03 µM) | – | – | – | 1.25 µg/mL
CCCCCC(O)(Cn1cncn1)C(=O)c1ccc(Cl)cc1 (configuration not stated) | – | > 100 µg/mL | 100 µg/mL (≈ 311 µM) | 0.2 µg/mL (≈ 0.621 µM) | – | – | – | 0.63 µg/mL
Cc1ccc([C@H]2OC(=O)O[C@]2(Cn2cncn2)c2ccccc2Cl)cc1 | – | > 100 µg/mL | > 100 µg/mL | 3.1 µg/mL (≈ 8.38 µM) | – | – | – | 0.63 µg/mL
CC(O)(c1ccc(F)cc1)C(O)(Cn1cncn1)c1ccccc1Cl (stereo in doubt; 182) | – | 12.5 µg/mL (≈ 34.5 µM) | > 100 µg/mL | 0.1 µg/mL (≈ 0.276 µM) | – | – | – | 2.5 µg/mL
Clc1ccc([C@H]2OCO[C@]2(Cn2cncn2)c2ccccc2)c(Cl)c1 | – | 12.5 µg/mL (≈ 33.2 µM) | > 100 µg/mL | 0.2 µg/mL (≈ 0.532 µM) | – | – | – | 0.63 µg/mL
CC(C)CC(O)(Cn1cncn1)C(=O)c1ccc(Cl)cc1 (configuration not stated) | – | > 100 µg/mL | > 100 µg/mL | 0.8 µg/mL (≈ 2.6 µM) | – | – | – | 0.31 µg/mL
COc1ccccc1C(=O)C(O)(Cn1cncn1)c1ccccc1OC (configuration not stated) | – | > 100 µg/mL | > 100 µg/mL | 12.5 µg/mL (≈ 35.4 µM) | – | – | – | > 20 µg/mL
OC(c1ccc(Cl)cc1)C(O)(Cn1cncn1)c1ccc(Cl)cc1 (stereo in doubt; 88) | 0.39 µg/mL (≈ 1.07 µM) | – | – | – | – | 50 µg/mL (≈ 137 µM) | 1.25 µg/mL | –
CCC(O)(Cn1cncn1)C(=O)c1ccc(Cl)cc1Cl (configuration not stated) | – | > 100 µg/mL | > 100 µg/mL | 1.6 µg/mL (≈ 5.09 µM) | – | – | – | 20 µg/mL
OC(c1cccc(Cl)c1)C(O)(Cn1cncn1)c1cccc(Cl)c1 (configuration not stated) | – | > 100 µg/mL | > 100 µg/mL | 3.1 µg/mL (≈ 8.51 µM) | – | – | – | > 20 µg/mL
CC(O)(c1ccc(Cl)cc1)C(O)(Cn1cncn1)c1ccc(Cl)cc1Cl (stereo in doubt; 176) | 0.1 µg/mL (≈ 0.242 µM) | – | – | – | 50 µg/mL (≈ 121 µM) | 50 µg/mL (≈ 121 µM) | 0.63 µg/mL | –
OC(c1ccc(F)cc1)C(O)(Cn1cncn1)c1ccc(Cl)cc1Cl (stereo in doubt; 105) | 25 µg/mL (≈ 65.4 µM) | – | – | – | >100 µg/mL | >100 µg/mL | 5 µg/mL | –
CC(C)C(O)C(O)(Cn1cncn1)c1ccc(Cl)cc1 (stereo in doubt; 101) | 6.3 µg/mL (≈ 21.3 µM) | – | – | – | – | – | 0.63 µg/mL | –
OC(c1ccc(F)cc1)C(O)(Cn1cncn1)c1ccc(Cl)cc1 (stereo in doubt; 103) | 0.8 µg/mL (≈ 2.3 µM) | > 100 µg/mL | > 100 µg/mL | – | – | – | 0.31 µg/mL | –
CC(C)C(C)(O)C(O)(Cn1cncn1)c1ccc(Cl)cc1Cl (stereo in doubt; 168) | 0.1 µg/mL (≈ 0.29 µM) | – | – | – | 25 µg/mL (≈ 72.6 µM) | – | 0.04 µg/mL | –
OC(c1ccc(F)cc1)C(O)(Cn1cncn1)c1ccc(Cl)cc1 (stereo in doubt; 104) | 6.3 µg/mL (≈ 18.1 µM) | – | – | – | – | 50 µg/mL (≈ 144 µM) | 2.5 µg/mL | –
CCC(O)(c1ccc(F)cc1)C(O)(Cn1cncn1)c1ccc(Cl)cc1 (stereo in doubt; 170) | 0.1 µg/mL (≈ 0.266 µM) | – | – | – | 25 µg/mL (≈ 66.5 µM) | – | 0.04 µg/mL | –
CC(C)C(=O)C(O)(Cn1cncn1)c1ccc(Cl)cc1 (stereo in doubt; 13) | – | – | – | – | 12.5 µg/mL (≈ 42.6 µM) | >100 µg/mL | 0.08 µg/mL | –
OC(Cn1cncn1)(c1ccc(F)cc1)C(O)(c1ccccc1)c1ccc(F)cc1 (stereo in doubt; 164) | >100 µg/mL | – | – | – | – | – | – | –
O=C1O[C@H](c2ccc(Cl)cc2)[C@](Cn2cncn2)(c2ccc(Cl)cc2Cl)O1 | 0.1 µg/mL (≈ 0.235 µM) | – | – | – | – | – | 0.08 µg/mL | –
